# Results as given in ChEMBL document CHEMBL1136473, “6-(2-adamantan-2-ylidene-hydroxybenzoxazole)-O-sulfamate: a potent non-steroidal irreversible inhibitor of human steroid sulfatase” (Bioorg Med Chem Lett, 2003).
# The source made the active and inactive calls. No cut-off for these calls is given here.
# Tests used:
# Estrogen receptor = biological target: T1, Estrogen receptor (Homo sapiens, UniProt P03372); test: Affinity for human estrogen receptor alpha
# T1 sequence (P03372 whole entry): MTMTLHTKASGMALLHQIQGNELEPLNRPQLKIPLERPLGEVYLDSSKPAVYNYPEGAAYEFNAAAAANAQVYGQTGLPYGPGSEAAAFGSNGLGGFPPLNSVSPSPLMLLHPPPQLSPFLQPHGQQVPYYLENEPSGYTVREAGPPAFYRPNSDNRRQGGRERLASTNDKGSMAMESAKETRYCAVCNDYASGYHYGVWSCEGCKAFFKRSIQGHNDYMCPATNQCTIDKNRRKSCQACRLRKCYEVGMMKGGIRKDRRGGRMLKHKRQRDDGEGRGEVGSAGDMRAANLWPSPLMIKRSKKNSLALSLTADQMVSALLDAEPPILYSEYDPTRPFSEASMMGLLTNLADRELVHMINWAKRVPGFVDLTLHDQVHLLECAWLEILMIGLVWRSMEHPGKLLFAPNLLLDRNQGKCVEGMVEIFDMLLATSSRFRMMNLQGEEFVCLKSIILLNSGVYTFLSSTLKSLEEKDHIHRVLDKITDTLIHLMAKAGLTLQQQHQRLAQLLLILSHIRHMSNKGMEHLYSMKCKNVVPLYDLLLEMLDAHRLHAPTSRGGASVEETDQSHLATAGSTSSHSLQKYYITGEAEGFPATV
# Estrogen receptor beta = Estrogen receptor beta (Homo sapiens, UniProt Q92731); test: Affinity for human estrogen receptor beta
# [1] = biological target: T2, Steryl-sulfatase (Homo sapiens) (UniProt P08842); test: Rate constant of inactivation against human steroid sulfatase
# T2 sequence (whole entry): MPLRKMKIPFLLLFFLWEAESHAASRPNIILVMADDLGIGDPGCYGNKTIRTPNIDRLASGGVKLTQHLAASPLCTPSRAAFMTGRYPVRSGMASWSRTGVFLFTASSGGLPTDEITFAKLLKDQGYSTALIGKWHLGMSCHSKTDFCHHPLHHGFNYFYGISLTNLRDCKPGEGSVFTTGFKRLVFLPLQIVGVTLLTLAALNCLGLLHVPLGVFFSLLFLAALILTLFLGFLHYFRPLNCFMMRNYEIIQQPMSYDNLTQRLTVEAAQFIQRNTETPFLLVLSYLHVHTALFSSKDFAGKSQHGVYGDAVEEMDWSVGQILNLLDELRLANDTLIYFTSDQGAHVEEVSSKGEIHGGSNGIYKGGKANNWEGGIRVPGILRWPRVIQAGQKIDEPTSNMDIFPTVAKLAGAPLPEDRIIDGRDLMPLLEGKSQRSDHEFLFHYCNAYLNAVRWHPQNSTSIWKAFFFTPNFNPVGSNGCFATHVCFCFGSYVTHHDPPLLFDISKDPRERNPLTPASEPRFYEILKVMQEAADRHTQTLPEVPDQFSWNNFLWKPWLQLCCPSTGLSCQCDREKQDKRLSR
# Outline: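 Purified human steroid sulfatase incubated with a range of inhibitor concentrations. Residual enzyme activity measured over time to follow inactivation kinetics, giving Ki and kinact.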
# Steryl-sulfatase [2] = biological target: T3, Steryl-sulfatase (Homo sapiens, UniProt P08842); test: Inhibitory constant against purified human steroid sulfatase
# T3 sequence (P08842 whole entry): T2 sequence (whole entry)
# [3] = biological target: T4, Arylsulfatase A (Homo sapiens) (UniProt P15289); test: Inhibitory activity against human Arylsulfatase A (ASA) isolated from human placenta; IA=Inactive
# T4 sequence (whole entry): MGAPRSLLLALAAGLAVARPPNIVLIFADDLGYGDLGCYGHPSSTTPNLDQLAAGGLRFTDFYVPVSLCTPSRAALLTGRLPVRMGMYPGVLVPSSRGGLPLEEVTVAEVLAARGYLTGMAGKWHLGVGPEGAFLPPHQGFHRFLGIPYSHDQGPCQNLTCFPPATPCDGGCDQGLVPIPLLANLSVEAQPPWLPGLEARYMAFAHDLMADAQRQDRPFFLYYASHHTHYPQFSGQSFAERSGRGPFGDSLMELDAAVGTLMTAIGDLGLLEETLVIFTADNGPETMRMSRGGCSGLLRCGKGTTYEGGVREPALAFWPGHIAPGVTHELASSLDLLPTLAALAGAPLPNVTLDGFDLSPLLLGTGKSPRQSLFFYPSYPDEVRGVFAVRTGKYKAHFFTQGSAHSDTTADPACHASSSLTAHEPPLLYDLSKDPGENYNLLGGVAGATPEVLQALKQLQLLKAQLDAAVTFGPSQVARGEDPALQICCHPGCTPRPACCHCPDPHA
# Outline: (§1)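 Arylsulfatases A and B purified from human placenta and assayed with inhibitor present at up to 10 μM. Time dependence of inhibition examined.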
# [4] = biological target: Arylsulfatase B (Homo sapiens) (UniProt P15848); test: Inhibitory activity against human aryl sulfatase B (ASB) isolated from human placenta at a concentration up to 10 uM; outline: as §1
# Steryl-sulfatase [5] = biological target: T3, Steryl-sulfatase; test: Inhibition of human STS in keratinocytes; type: cell-based
# Steryl-sulfatase [6] = biological target: T3, Steryl-sulfatase; test: Inhibitory activity against STS in human MCF-7 breast cancer cells; type: cell-based; details: mcf7
# Outline: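 Intact MCF-7 breast cancer cells; STS-dependent cleavage of estrone sulfate substrate measured to derive IC50.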
# Steryl-sulfatase [7] = biological target: T3, Steryl-sulfatase; test: Inhibitory activity against human steroid sulfatase expressing in CHO cells; type: cell-based
# Steryl-sulfatase [8] = biological target: T3, Steryl-sulfatase; test: Inhibitory activity against human steroid sulfatase in fibroblasts
# Estrogen receptor beta, sequence (Q92731 whole entry): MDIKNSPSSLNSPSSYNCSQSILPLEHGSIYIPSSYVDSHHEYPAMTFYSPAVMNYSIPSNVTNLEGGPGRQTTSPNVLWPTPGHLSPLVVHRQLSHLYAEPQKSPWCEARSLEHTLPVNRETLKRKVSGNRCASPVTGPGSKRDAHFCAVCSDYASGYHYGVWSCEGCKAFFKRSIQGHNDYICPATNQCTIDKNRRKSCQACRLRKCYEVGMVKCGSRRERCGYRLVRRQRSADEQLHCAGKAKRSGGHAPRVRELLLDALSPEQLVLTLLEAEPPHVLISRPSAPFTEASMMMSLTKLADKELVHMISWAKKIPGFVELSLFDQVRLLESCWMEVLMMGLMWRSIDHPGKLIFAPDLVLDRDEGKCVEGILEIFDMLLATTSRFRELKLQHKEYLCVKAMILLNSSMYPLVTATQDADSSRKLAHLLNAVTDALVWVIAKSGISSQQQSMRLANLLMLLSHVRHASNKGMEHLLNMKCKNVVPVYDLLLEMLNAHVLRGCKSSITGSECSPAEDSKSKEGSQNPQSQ
# Arylsulfatase B (Homo sapiens), sequence (P15848 whole entry): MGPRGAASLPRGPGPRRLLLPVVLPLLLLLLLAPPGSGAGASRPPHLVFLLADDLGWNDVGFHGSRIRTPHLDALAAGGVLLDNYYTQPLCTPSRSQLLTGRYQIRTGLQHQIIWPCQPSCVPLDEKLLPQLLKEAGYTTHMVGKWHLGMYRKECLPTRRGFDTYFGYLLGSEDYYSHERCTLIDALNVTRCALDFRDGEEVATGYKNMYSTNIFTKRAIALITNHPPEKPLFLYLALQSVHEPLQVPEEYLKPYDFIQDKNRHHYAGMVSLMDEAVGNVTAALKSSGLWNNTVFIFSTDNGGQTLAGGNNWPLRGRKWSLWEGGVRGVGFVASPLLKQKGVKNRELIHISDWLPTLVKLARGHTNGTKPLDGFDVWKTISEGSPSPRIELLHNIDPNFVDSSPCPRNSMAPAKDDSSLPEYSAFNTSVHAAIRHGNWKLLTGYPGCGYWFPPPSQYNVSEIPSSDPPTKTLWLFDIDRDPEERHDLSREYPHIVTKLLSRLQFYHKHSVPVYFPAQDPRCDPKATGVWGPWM
SMILES,EC50 (Estrogen receptor) [nM],EC50 (Estrogen receptor beta) [nM],K inact [1] [U s-1],Ki (Steryl-sulfatase [2]) [nM],Activity [3],inhibition [4] [%],IC50 (Steryl-sulfatase [5]) [nM],IC50 (Steryl-sulfatase [6]) [nM],IC50 (Steryl-sulfatase [7]) [nM],IC50 (Steryl-sulfatase [8]) [nM]
"C[C@]12CC[C@@H]3c4ccc(OS(N)(=O)=O)cc4CCC3[C@@H]1CCC2=O (single isomer, unassigned) [EMATE]",2600,3700,0.009,470,,,,,,
NS(=O)(=O)Oc1ccc2nc(C=C3C4CC5CC(C4)CC3C5)oc2c1,> 100000,> 100000,0.097,6000,inactive,25,0.77,2.3,31.8,0.75
